According to ChEMBL document CHEMBL1687750, “Nonclinical pharmacokinetics of oseltamivir and oseltamivir carboxylate in the central nervous system” (Antimicrob Agents Chemother, 2009):

Legend:
[1] = Cmax in perfused Sprague-Dawley rat cerebrospinal fluid at 1000 mg/kg, po; type: ADME, organism-based; parameters: dose 1000 mg/kg, route oral
Procedure, shortened: (§1)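 Oseltamivir phosphate was given by oral gavage at 1,000 mg/kg free base. Sampling was at 1, 2, 4, 6 and 8 h, with 4 rats per time point, under terminal isoflurane. Blood was taken by cardiac puncture and CSF from the cisterna magna. Brains were perfused transcardially with saline before homogenization. Samples were quantified by LC-MS/MS, with noncompartmental analysis of pooled composite data giving AUC0-8 h and concentration ratios.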

[2] = […] of Spodoptera frugiperda Sf9 cells over expressing human MRP1; type: ADME, cell-based
Procedure, shortened: (§2)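 Membrane vesicles (20–50 µg) from insect cells expressing recombinant human BCRP1, MRP1 or MRP3 were prewarmed at 37°C. They were incubated for 60 s at 37°C with 14C-oseltamivir (3.8 µM) or OC (3.1 µM), with or without 5 mM ATP, in sucrose/KNO3/Mg(NO3)2/HEPES-Tris pH 7.4. The reaction was stopped with ice-cold buffer containing taurocholate, followed by rapid nitrocellulose filtration and scintillation counting. Determinations were in triplicate.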

[3] = AUC (0 to 8 hrs) ratio in cerebrospinal fluid to brain in perfused Sprague-Dawley rat at 1000 mg/kg, po; type: ADME, organism-based; parameters: dose 1000 mg/kg, route oral; details: in vivo; procedure, shortened: as §1
[4] = Terminal half life in non-perfused Sprague-Dawley rat cerebrospinal fluid at 30 mg/kg, iv; type: ADME, organism-based; parameters: dose 30 mg/kg, route intravenous; details: read-out: beta t1/2 (converted)
Procedure, shortened: (§3)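 Nonfasted Sprague-Dawley rats given 30 mg/kg i.v. in 0.9% NaCl pH 4.0 by tail vein over 20–30 s. Terminal sampling under isoflurane at 5 min, 0.25, 0.5, 1, 2, 4 and 8 h (4–5 rats/time): plasma, CSF, and brain homogenate, with or without saline perfusion. LC-MS/MS. t1/2, Vss and ratios from noncompartmental analysis of pooled composite concentrations.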

[5] = Terminal half life in perfused Sprague-Dawley rat cerebrospinal fluid at 30 mg/kg, iv; type: ADME, organism-based; parameters: dose 30 mg/kg, route intravenous; details: read-out: beta t1/2 (converted); procedure, shortened: as §3
[6] = Cmax in perfused Sprague-Dawley rat brain at 1000 mg/kg, po; type: ADME, organism-based; parameters: dose 1000 mg/kg, route oral; procedure, shortened: as §1
[7] = Permeability from […] of Spodoptera frugiperda Sf9 cells over expressing human BCRP1; type: ADME, cell-based; procedure, shortened: as §2
[8] = test system: Brain; experiment: AUC (0 to 8 hrs) after iv dose in perfused Sprague-Dawley rat brain at 30 mg/kg; details: in vivo
[9] = Cmax in non-perfused Sprague-Dawley rat cerebrospinal fluid at 30 mg/kg, iv; type: ADME, organism-based; parameters: dose 30 mg/kg, route intravenous
Procedure, shortened: (§4)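 Nonfasted adult rats received 30 mg/kg in aqueous 0.9% NaCl (pH 4.0) by slow tail-vein injection over 20–30 s. Groups were sampled at 5 min and 0.25, 0.5, 1, 2, 4 and 8 h, with 4–5 rats per time point, under terminal isoflurane. Blood was taken by heart puncture and CSF from the cisterna magna. Brains were homogenized either unperfused or after transcardial saline perfusion. Samples were assayed by LC-MS/MS, and pooled composite data were analyzed noncompartmentally.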

[10] = test system: Brain; experiment: AUC (0 to 8 hrs) after iv dose in non-perfused Sprague-Dawley rat brain at 30 mg/kg; details: in vivo
[11] = Terminal half life in non-perfused Sprague-Dawley rat brain at 30 mg/kg, iv; type: ADME, organism-based; parameters: dose 30 mg/kg, route intravenous; details: read-out: beta t1/2 (converted); procedure, shortened: as §3
[12] = Cmax in non-perfused Sprague-Dawley rat plasma at 30 mg/kg, iv; type: ADME, organism-based; parameters: dose 30 mg/kg, route intravenous; procedure, shortened: as §4
[13] = Terminal half life in perfused Sprague-Dawley rat brain at 30 mg/kg, iv; type: ADME, organism-based; parameters: dose 30 mg/kg, route intravenous; details: read-out: beta t1/2 (converted); procedure, shortened: as §3
[14] = AUC (0 to 8 hrs) ratio in brain to plasma in perfused Sprague-Dawley rat at 1000 mg/kg, po; type: ADME, organism-based; parameters: dose 1000 mg/kg, route oral; details: brain and plasma, read-out: Ratio AUC; procedure, shortened: as §1
[15] = test system: Cerebrospinal fluid; experiment: AUC (0 to 8 hrs) after iv dose in perfused Sprague-Dawley rat cerebrospinal fluid at 30 mg/kg; details: in vivo
[16] = Cmax in perfused Sprague-Dawley rat plasma at 30 mg/kg, iv; type: ADME, organism-based; parameters: dose 30 mg/kg, route intravenous; procedure, shortened: as §4
[17] = Permeability from […] of Spodoptera frugiperda Sf9 cells over expressing human MRP3; type: ADME, cell-based; procedure, shortened: as §2
[18] = AUC (0 to 8 hrs) ratio in cerebrospinal fluid to plasma in perfused Sprague-Dawley rat at 1000 mg/kg, po; type: ADME, organism-based; parameters: dose 1000 mg/kg, route oral; details: cerebrospinal fluid and plasma, read-out: Ratio AUC; procedure, shortened: as §1
[19] = test system: Plasma; experiment: AUC (0 to 8 hrs) after iv dose in perfused Sprague-Dawley rat plasma at 30 mg/kg; details: in vivo
[20] = Terminal half life in non-perfused Sprague-Dawley rat plasma at 30 mg/kg, iv; type: ADME, organism-based; parameters: dose 30 mg/kg, route intravenous; details: read-out: beta t1/2 (converted); procedure, shortened: as §3
[21] = Cmax in perfused Sprague-Dawley rat cerebrospinal fluid at 30 mg/kg, iv; type: ADME, organism-based; parameters: dose 30 mg/kg, route intravenous; procedure, shortened: as §4
[22] = Cmax in perfused Sprague-Dawley rat plasma at 1000 mg/kg, po; type: ADME, organism-based; parameters: dose 1000 mg/kg, route oral; procedure, shortened: as §1
[23] = test system: Plasma; experiment: AUC (0 to 8 hrs) after po dose in perfused Sprague-Dawley rat plasma at 1000 mg/kg; details: in vivo
[24] = Cmax in perfused Sprague-Dawley rat brain at 30 mg/kg, iv; type: ADME, organism-based; parameters: dose 30 mg/kg, route intravenous; procedure, shortened: as §4
[25] = test system: Cerebrospinal fluid; experiment: AUC (0 to 8 hrs) after iv dose in non-perfused Sprague-Dawley rat cerebrospinal fluid at 30 mg/kg; details: in vivo
[26] = test system: Cerebrospinal fluid; experiment: AUC (0 to 8 hrs) after po dose in perfused Sprague-Dawley rat cerebrospinal fluid at 1000 mg/kg; details: in vivo
[27] = test system: Brain; experiment: Ratio of AUC (0 to infinity) after iv dose to AUC (0 to 8 hrs) after po dose in perfused Sprague-Dawley rat brain at 1000 mg/kg; type: ADME, organism-based; parameters: dose 1000 mg/kg, route oral; details: in vivo
Procedure, shortened: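 Sprague-Dawley rats, nonfasted. i.v.: 30 mg/kg in 0.9% NaCl pH 4.0, slow tail-vein injection, sampled at 5 min and 0.25–8 h. Oral gavage: 1,000 mg/kg free base, sampled 1–8 h. Four or five rats per time point, with cardiac blood and cisterna magna CSF. Brains taken with or without saline transcardial perfusion (oral study perfused). LC-MS/MS. AUC by noncompartmental analysis of pooled composite data.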

[28] = Terminal half life in perfused Sprague-Dawley rat plasma at 30 mg/kg, iv; type: ADME, organism-based; parameters: dose 30 mg/kg, route intravenous; details: read-out: beta t1/2 (converted); procedure, shortened: as §3
[29] = Cmax in non-perfused Sprague-Dawley rat brain at 30 mg/kg, iv; type: ADME, organism-based; parameters: dose 30 mg/kg, route intravenous; procedure, shortened: as §4
[30] = AUC ratio in cerebrospinal fluid to plasma in Sprague-Dawley rat at 30 mg/kg, iv; type: ADME, organism-based; parameters: dose 30 mg/kg, route intravenous; details: cerebrospinal fluid and plasma, read-out: Ratio AUC; procedure, shortened: as §4
[31] = Prodrug conversion in 42 days old male rat brain S9 fractions assessed as conversion of oseltamivir to oseltamivir carboxylate; type: ADME, subcellular, S9 fraction
Procedure, shortened: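 Rat brain or liver S9 (9,000 × g supernatant; 1.0 mg protein) was incubated in triplicate with 10 µM 14C-oseltamivir (final) in 100 mM Tris-HCl pH 7.4 for 30 min at 37°C. Reactions were quenched with TCA-acetonitrile, and the fraction converted to OC was measured by radioflow HPLC with fractionation. Rate was calculated as (pmol/ml substrate × fraction hydrolyzed)/(mg protein/ml × time), minus the no-protein background.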

[32] = test system: Plasma; experiment: AUC (0 to infinity) in non-perfused Sprague-Dawley rat plasma at 30 mg/kg; details: in vivo, iv
[33] = Prodrug conversion in commercial brain S9 fractions assessed as paranitrophenol generation rate assessed per mg of protein per min; type: ADME

Compound	Cmax [1]	permeability [2]	Ratio AUC [3]	half-life [4]	half-life [5]	Cmax [6]	permeability [7]	AUC [8]	Cmax [9]	AUC [10]	half-life [11]	Cmax [12]	half-life [13]	Kp [14]	AUC [15]	Cmax [16]	permeability [17]	Kp [18]	AUC [19]	half-life [20]	other results
CCC(CC)O[C@@H]1C=C(C(=O)O)C[C@H](N)[C@H]1NC(C)=O [OSELTAMIVIR CARBOXYLATE]	363 ng/mL	impermeable	0.64	0.342 h	0.382 h	641 ng/g	impermeable	305	227 ng/mL	687	0.379 h	72300 ng/mL	0.478 h	0.01	137	86300 ng/mL	impermeable	0.007	33800	1.64 h	Cmax [21]: 249 ng/mL; Cmax [22]: 49700 ng/mL; AUC [23]: 286000; Cmax [24]: 605 ng/g; AUC [25]: 128; AUC [26]: 1940; Ratio AUC [27]: 3450; half-life [28]: 1.69 h; Cmax [29]: 1710 ng/g
CCOC(=O)C1=C[C@@H](OC(CC)CC)[C@H](NC(C)=O)[C@@H](N)C1 [OSELTAMIVIR]	1120 ng/mL	impermeable	0.55	0.813 h	0.812 h	2310 ng/g	impermeable	1160	897 ng/mL	1310	2.45 h	12000 ng/mL	1.51 h	0.12	472	12500 ng/mL	impermeable	0.07	5330	1.35 h	Kp [30]: 0.09; Activity [31]: 0.16%; Cmax [21]: 921 ng/mL; Cmax [22]: 16300 ng/mL; AUC [23]: 107000; Cmax [24]: 491 ng/g; AUC [25]: 450; AUC [26]: 7470; AUC [27]: 13600 ng·h/g; half-life [28]: 1.59 h; AUC [32]: 5330; Cmax [29]: 712 ng/g; Activity [33]: 49 nmol
